Results from ChEMBL document CHEMBL1141840, “Antifungal metabolites from the marine sponge Pachastrissa sp.: new bengamide and bengazole derivatives” (1999).
In brackets after ≈: the same amount, converted by molar mass. Activity calls are given as the source filed them. No cut-off for these calls is given here.

Legend:
[1] = test system: Saccharomyces cerevisiae; assay: Antimicrobial activity against Saccharomyces cerevisiae ATCC 28383 after 24 hrs by liquid-phase turbidimetric system; format: functional, organism-based
Method in brief: (§1)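 Fungal growth followed in liquid culture by turbidimetry, read automatically every 30 min over 24 h, with compounds tested at various concentrations.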

[2] = test system: Candida albicans; assay: Antifungal activity against Candida albicans CIP 118079 after 24 hrs by liquid-phase turbidimetric system; format: functional; conditions: for MIC: CIP 118079, 24 h; method in brief: as §1

SMILES | Activity [1] | MIC [2] | Activity [2]
CCCCCCCCCCCCCC(=O)O[C@@H](C)[C@@H](O)[C@@H](O)C[C@@H](O)c1coc(Cc2cnco2)n1 | inactive | 0.8 µg/mL (≈ 1.57 µM) | –
CCCCCCCCCCCCCC(=O)O[C@H](C[C@H](O)[C@H](O)[C@H](C)O)c1coc(Cc2cnco2)n1 | inactive | 0.8 µg/mL (≈ 1.57 µM) | –
CCCCCCCCCCCCCC(=O)O[C@H]1CC[C@H](NC(=O)[C@H](OC)[C@H](O)[C@@H](O)[C@H](O)/C=C/C(C)C)C(=O)N(C)C1 | inactive | – | inactive
CCCCCCCCCCCCCCC(=O)O[C@H](C[C@H](O)[C@H](O)[C@H](C)O)c1coc(Cc2cnco2)n1 | inactive | 0.8 µg/mL (≈ 1.53 µM) | –
CC(C)CCCCCCCCCCCCC(=O)O[C@H](C[C@H](O)[C@H](O)[C@H](C)O)c1coc(Cc2cnco2)n1 | inactive | 0.8 µg/mL (≈ 1.49 µM) | –
CC(C)CCCCCCCCCCCCC(=O)O[C@@H](C)[C@@H](O)[C@@H](O)C[C@@H](O)c1coc(Cc2cnco2)n1 | inactive | 0.8 µg/mL (≈ 1.49 µM) | –
C[C@H](O)[C@@H](O)[C@@H](O)C[C@@H](O)c1coc(Cc2cnco2)n1 | inactive | – | inactive
CCCCCCCCCCCCCCCC(=O)O[C@@H](C)[C@@H](O)[C@@H](O)C[C@@H](O)c1coc(Cc2cnco2)n1 | inactive | 0.8 µg/mL (≈ 1.49 µM) | –
CC(C)CCCCCCCCCCCC(=O)O[C@H](C[C@H](O)[C@H](O)[C@H](C)O)c1coc(Cc2cnco2)n1 | inactive | 0.8 µg/mL (≈ 1.53 µM) | –
CC(C)CCCCCCCCCCCC(=O)O[C@@H](C)[C@@H](O)[C@@H](O)C[C@@H](O)c1coc(Cc2cnco2)n1 | inactive | 0.8 µg/mL (≈ 1.53 µM) | –
CCCCCCCCCCCCCCC(=O)O[C@@H](C)[C@@H](O)[C@@H](O)C[C@@H](O)c1coc(Cc2cnco2)n1 | inactive | 0.8 µg/mL (≈ 1.53 µM) | –
CO[C@@H](C(=O)N[C@H]1CC[C@H](OC(=O)CCCCCCCCCCCC(C)C)CNC1=O)[C@H](O)[C@@H](O)[C@H](O)/C=C/C(C)C | inactive | – | inactive
CO[C@@H](C(=O)N[C@H]1CCCCNC1=O)[C@H](O)[C@@H](O)[C@H](O)/C=C/C(C)C | inactive | – | inactive
CCCCCCCCCCCCCCCC(=O)O[C@H](C[C@H](O)[C@H](O)[C@H](C)O)c1coc(Cc2cnco2)n1 | inactive | 0.8 µg/mL (≈ 1.49 µM) | –
CCCCCCCCCCCCCC(=O)O[C@H]1CC[C@H](NC(=O)[C@H](OC)[C@H](O)[C@@H](O)[C@H](O)/C=C/C(C)C)C(=O)NC1 | inactive | – | inactive
